Test results as given in ChEMBL document CHEMBL1137227, “Identification of a selective inverse agonist for the orphan nuclear receptor estrogen-related receptor alpha” (J Med Chem, 2004).
Where “and” joins values, the source holds several entries; their conditions need not be identical. Equal values may be shown once.

Columns and labels:
[1] = molecular target: T1, Steroid hormone receptor ERR1 (Homo sapiens, UniProt P11474); assay: Inhibition of estrogen-related receptor alpha in FP assay
T1 sequence (P11474 whole entry): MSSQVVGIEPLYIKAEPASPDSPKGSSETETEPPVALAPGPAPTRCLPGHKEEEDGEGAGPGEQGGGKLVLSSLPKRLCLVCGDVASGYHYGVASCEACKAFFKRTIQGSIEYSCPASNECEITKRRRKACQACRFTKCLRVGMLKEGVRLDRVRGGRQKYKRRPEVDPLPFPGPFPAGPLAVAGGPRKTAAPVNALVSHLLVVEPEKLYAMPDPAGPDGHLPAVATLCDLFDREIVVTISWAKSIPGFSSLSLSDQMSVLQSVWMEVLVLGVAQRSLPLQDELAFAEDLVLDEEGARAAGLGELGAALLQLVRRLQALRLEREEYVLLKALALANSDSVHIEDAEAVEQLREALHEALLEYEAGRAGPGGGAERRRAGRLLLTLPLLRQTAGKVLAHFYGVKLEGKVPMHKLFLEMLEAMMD

[2] = molecular target: T1, Steroid hormone receptor ERR1; assay: (§1) Inhibition of estrogen-related receptor alpha Gal4 activity
Procedure, shortened: (§2)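 Cell-based cotransfection assay in Gal4-ERRα format. IC50 fitted by nonlinear regression to 10-dose titration curves and averaged over at least two experiments. Standard error of the mean typically under 30% per experiment. NA means not active under assay conditions.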

[3] = molecular target: T2, Steroid hormone receptor ERR1 (Homo sapiens) (UniProt P11474); assay: Percent inhibition of estrogen-related receptor alpha Gal4 activity at 10 uM
T2 sequence (whole entry): T1 sequence (P11474 whole entry)
Procedure, shortened: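 Gal4-ERRα cell-based cotransfection assay with compound tested at a single concentration of 10 μM. Activity expressed as percent inhibition of ERRα-driven Gal4 signal.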

[4] = molecular target: T1, Steroid hormone receptor ERR1; assay: as §1; remark: listed apart in the source
[5] = molecular target: T1, Steroid hormone receptor ERR1; assay: Inhibition of estrogen-related receptor alpha Gal4 activity; not active; procedure, shortened: as §2

IC50 [1] [nM] | IC50 [2] [nM] | inhibition [3] | IC50 [4] | IC50 [5] | SMILES
– | – | 112% | 1500 nM | – | COc1cc(/C=C(\C#N)C(=O)Nc2nnc(C(F)(F)F)s2)ccc1OCCOc1c(C)cccc1C
– | – | 90% | 1800 nM | – | CCc1nnc(NC(=O)/C(C#N)=C/c2ccc(OCc3cccc4ccccc34)c(OC)c2)s1
– | – | 104% | 1700 nM | – | COc1cc(/C=C(\C#N)C(=O)Nc2nnc(C(C)(C)C)s2)ccc1OCCOc1c(C)cccc1C
– | – | 103% | 1400 nM | – | COc1cc(/C=C(\C#N)C(=O)Nc2nncs2)ccc1OCCOc1c(C)cccc1C
– | – | – | – | Not Active | COc1cc(/C=C(\C#N)C(=O)Nc2nccs2)ccc1OCCOc1c(C)cccc1C
– | – | 96% | 2000 nM | – | CCc1nnc(NC(=O)/C(C#N)=C/c2ccc(OCCOc3c(C)cccc3C)c(OC)c2)s1
– | – | 105% | 500 nM | – | COc1cc(/C=C(\C#N)C(=O)Nc2nnc(-c3ccccc3)s2)ccc1OCc1ccc(C(F)(F)F)cc1C(F)(F)F
– | – | 88% | 3300 nM | – | CCc1nnc(NC(=O)/C(C#N)=C/c2ccc(OCCOc3c(C)cccc3C)c(OC)c2)o1
– | – | 74% | 2000 nM | – | COc1cc(/C=C(\C#N)C(=O)Nc2nnc(-c3ccc(N(C)C)cc3)s2)ccc1OCCOc1c(C)cccc1C
– | – | 92% | 2600 nM | – | COc1cc(/C=C(\C#N)C(=O)Nc2nnc(SC)s2)ccc1OCCOc1c(C)cccc1C
– | – | 57% | 2200 nM | – | CCc1nnc(NC(=O)/C(C#N)=C/c2ccc(OCc3ccccc3Br)c(OC)c2)s1

Second part, the molecule before the results:

SMILES | IC50 [1] [nM] | IC50 [2] [nM] | inhibition [3] | IC50 [4] | IC50 [5]
CCC1=NN2C/C(=C/c3ccc(OCCOc4c(C)cccc4C)c(OC)c3)C(=O)N=C2S1 | 1400 | 2300 | – | – | –
CCc1nnc(NC(=O)/C(C#N)=C/c2ccc(OCc3ccc(F)cc3C(F)(F)F)c(OC)c2)s1 | – | – | 109% and 90% | 920 nM and 1500 nM | –
CCc1nnc(NC(=O)/C(C#N)=C/c2ccc(OCc3ccccc3OC(F)(F)F)c(OC)c2)s1 | – | – | 101% | 1800 nM | –
CCc1nnc(NC(=O)/C(C#N)=C/c2ccc(OCc3c(F)cccc3C(F)(F)F)c(OC)c2)s1 | – | – | – | – | Not Active
COc1cc(/C=C(\C#N)C(=O)Nc2nnc(C(F)(F)F)s2)ccc1OCc1ccc(C(F)(F)F)cc1C(F)(F)F | – | – | 109% | – | –
CCc1nnc(NC(=O)/C(C#N)=C/c2ccc(OCc3cc(F)ccc3C(F)(F)F)c(OC)c2)s1 | – | – | – | 800 nM and 1700 nM | –
CCc1nnc(NC(=O)/C(C#N)=C/c2ccc(OCc3ccc(C(F)(F)F)cc3C(F)(F)F)c(OC)c2)s1 | – | – | 106% and 104% and 99% | 400 nM and 610 nM and 540 nM | –
COc1cc(/C=C(\C#N)C(=O)Nc2nncs2)ccc1OCc1ccc(C(F)(F)F)cc1C(F)(F)F | – | – | 99% | 750 nM | –
COc1cc(/C=C(\C#N)C(=O)Nc2nnc(SC)s2)ccc1OCc1ccc(C(F)(F)F)cc1C(F)(F)F | – | – | 105% | 440 nM | –
CCc1nnc(NC(=O)/C(C#N)=C/c2ccc(OCc3cc(C(F)(F)F)ccc3C(F)(F)F)c(OC)c2)s1 | – | – | – | – | Not Active
COc1cc(/C=C(\C#N)C(=O)Nc2nnc(C(C)(C)C)s2)ccc1OCc1ccc(C(F)(F)F)cc1C(F)(F)F | – | – | 43% | > 10000 nM | –
